Experimental data reported in PubChem BioAssay.
Activity calls are given as the source filed them.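 How the source made its calls, unless noted: active means fluorescence slope higher than the sample average by over 3 SD (cut at about -0.22 in these data, passing the limit was not always enough); inactive means the rest.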

Tests used:
[1] = inhibitors of TNFa-induced NFkB p65 translocation, primary screen, imaging, HUVEC, MLSMR starter and 10KST1 sets (AID 438;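 active means inhibition above 20% together with a positive visual image hit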;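 further: compound added about 3h40 before a 20 min TNFalpha stimulation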;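 on inhibition: signal is the nuclear over cytoplasmic p65 intensity ratio per well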); settings: HUVEC TNFa-induced p65 nuclear translocation; cell count: measured here: nuclei count (cytotoxicity indicator), at 2.08 µM; inhibition: at 2 µM, stronger effect = higher value, 0% TNFa-plus-vehicle, 100% no-TNFa wells
[2] = inhibitors of mutant huntingtin aggregation, primary screen, imaging, exon1htt(103Q)mCFP cells, high-content imaging (AID 483;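 active means visual image review flags a hit and inhibition of aggregation exceeds 20%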;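 further: compound exposure lasted 3 days before fixation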;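 on nuclei count: percent of the per-plate median nuclei count of sample wells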); settings: exon1htt(103Q)mCFP cell line, aggregate imaging, at 2 µM; inhibition of aggregation: stronger effect = higher value; nuclei count: measured here: cell count, toxicity
[3] = inhibitors of E-selectin induction by TNFa, primary screen, imaging, HUVEC, immunofluorescence, MLSMR starter and 10KST1 sets (AID 487;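 active means visually confirmed hit in the image check and inhibition above 20%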;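 on inhibition: signal is fraction of cell area covered by stained E-selectin grains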;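 on nuclei count: 100% = median nuclei count of all wells on the same plate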); settings: HUVEC TNFalpha-induced E-selectin immunofluorescence imaging, at 2 µM; inhibition: stronger effect = higher value; nuclei count: measured here: cell number, toxicity
[4] = target: Voltage-gated potassium channel subunit beta-2 (Rattus norvegicus) (UniProt P62483); assay: KvBeta enzyme negative modulators, primary screen, biochemical, NADPH fluorescence (AID 622); settings: recombinant KvBeta, 4-cyanobenzaldehyde reduction, at 10 µM, stronger effect = higher value;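 further: slope of raw intensity against log time taken from 70 to 1610 s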
[5] = target: Voltage-gated potassium channel subunit beta-2 (Rattus norvegicus) (UniProt P62483); assay: KvBeta positive modulators, primary screen, biochemical, NADPH fluorescence (AID 623;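 active means NADPH fluorescence slope more negative than the mean of all samples by about 3 SD, 99.7% confidence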;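 further: fluorescence intensity change per second fitted from 20 to 320 s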); settings: Recombinant KvBeta, NADPH fluorescence decrease slope, 10 min; at 10 µM; stronger effect = lower value
[6] = target: Muscarinic acetylcholine receptor M4 (Homo sapiens) (UniProt P08173); assay: compounds altering M4/GIRK thallium flux, either direction, primary screen, M4 allosteric agonist project, cell-based, HEK293 M4/GIRK, BTC-AM (AID 625;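 active means fluorescence slope after compound addition differing from the mean of all tested samples at 99.7% confidence, mostly higher but some lower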;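 further: thallium influx through GIRK channels coupled to M4 in HEK293 cells with BTC-AM dye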); settings: at 10 µM, actives lie on both sides
Procedure, shortened: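 assay system = HEK293 cells with M4 receptor and GIRK channels | medium = pH 7.3 thallium assay buffer | doses = 10 µM final, single point | timing = cells overnight at 37 °C, BTC-AM loading 1 h, reads 2 min total | signal = BTC-AM fluorescence, 1 Hz kinetic reads | read-out = post-addition slope, 15–24 s, of baseline-normalized fluorescence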

[7] = inhibitors of Sendai virus-induced IRF3 signaling, primary screen, TLR/RLR signaling modifier project, cell-based, Sendai virus stimulus, luciferase, 10K MLSCN set (AID 602276;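 active means inhibition at or above 50% at 10 µM; inactive means inhibition below 50%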;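 further: firefly luciferase from ISG56 promoter only with Renilla not read in this screen; 0% = Sendai virus plus DMSO and 100% = medium plus DMSO without virus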); settings: HEK293 RL24 IRF3 luciferase reporter, at 10 µM, stronger effect = higher value
[8] = inhibitors of poly I:C-induced TLR3 signaling, primary screen, cell-based, poly I:C stimulus, luciferase, 10K MLSCN set (AID 602277;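 active means inhibition of the reporter signal at or above 50%; inactive means inhibition below 50%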); settings: HEK293-TLR3 RL24 IRF3 luciferase reporter, at 10 µM, stronger effect = higher value

Sequence of Voltage-gated potassium channel subunit beta-2 (Rattus norvegicus) (P62483 whole entry, looked up): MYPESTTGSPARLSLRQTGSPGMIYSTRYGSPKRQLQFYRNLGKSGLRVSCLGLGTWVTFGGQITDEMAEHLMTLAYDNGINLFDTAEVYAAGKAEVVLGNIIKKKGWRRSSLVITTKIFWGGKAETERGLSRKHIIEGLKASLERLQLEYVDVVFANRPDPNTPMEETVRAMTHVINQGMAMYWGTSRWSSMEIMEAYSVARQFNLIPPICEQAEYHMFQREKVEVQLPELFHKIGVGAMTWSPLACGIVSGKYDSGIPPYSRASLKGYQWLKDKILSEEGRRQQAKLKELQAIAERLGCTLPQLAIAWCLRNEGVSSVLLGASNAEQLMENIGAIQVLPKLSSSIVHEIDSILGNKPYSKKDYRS
Sequence of Muscarinic acetylcholine receptor M4 (Homo sapiens) (P08173 whole entry, looked up): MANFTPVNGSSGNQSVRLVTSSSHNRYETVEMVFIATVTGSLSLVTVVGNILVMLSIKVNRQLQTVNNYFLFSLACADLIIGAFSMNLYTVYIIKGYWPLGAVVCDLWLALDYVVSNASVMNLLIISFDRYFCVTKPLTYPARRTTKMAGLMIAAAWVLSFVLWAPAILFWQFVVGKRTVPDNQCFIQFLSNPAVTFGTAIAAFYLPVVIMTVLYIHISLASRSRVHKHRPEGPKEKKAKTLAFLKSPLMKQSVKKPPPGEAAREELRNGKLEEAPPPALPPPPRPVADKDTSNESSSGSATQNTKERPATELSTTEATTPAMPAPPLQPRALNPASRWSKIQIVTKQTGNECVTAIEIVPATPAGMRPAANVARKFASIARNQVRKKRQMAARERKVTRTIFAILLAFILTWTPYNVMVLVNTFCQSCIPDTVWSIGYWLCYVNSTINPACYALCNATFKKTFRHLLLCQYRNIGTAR

| Compound | cell count [1] | inhibition [1] | inhibition of aggregation [2] | nuclei count [2] | inhibition [3] | nuclei count [3] | fluorescence slope [4] | NADPH fluorescence slope [5] | fluorescence slope [6] | inhibition [7] | inhibition [8] |
| --- | --- | --- | --- | --- | --- | --- | --- | --- | --- | --- | --- |
| CCC(=O)N1CCc2cc(Br)cc(S(=O)(=O)C3(C(=O)OC)CC3)c21 | 469 | 2.5% (inactive) | -5.1% (inactive) | 98.8% | 3.4% (inactive) | 97.1% | -0.554 (inactive) | -3.7e-05 (inactive) | 0.00618 (inactive) | 17% (inactive) | 18% (inactive) |
| O=C(c1cccc(Cl)c1)N1CCN(Cc2ccncc2)CC1 | 702 | 3.1% (inactive) | 1.7% (inactive) | 106% | -87.8% (inactive) | 109% | -0.537 (inactive) | 0.000145 (inactive) | 0.00543 (inactive) | 3.71% (inactive) | 7.08% (inactive) |
| COc1ccc2c(c1)Sc1ccccc1N2CCN(C)C | 676 | -8.8% (inactive) | 2.5% (inactive) | 117% | -11.3% (inactive) | 103% | -0.573 (inactive) | -2.9e-05 (inactive) | 0.00495 (inactive) | 8.63% (inactive) | 14.5% (inactive) |
| O=C(c1cccs1)N1CCc2ccccc21 | 335 | -3.8% (inactive) | 5% (inactive) | 104% | -59.6% (inactive) | 111% | -0.511 (inactive) | -5e-05 (inactive) | 0.00554 (inactive) | -42% (inactive) | -100% (inactive) |
| Cc1c(C(=O)O)sc2ncn(C)c(=O)c12 | 745 | 2.8% (inactive) | -9% (inactive) | 116% | 21% (inactive) | 106% | -0.553 (inactive) | -2.2e-05 (inactive) | 0.00525 (inactive) | 2.12% (inactive) | -1.59% (inactive) |
| CC12C(=O)N(CCC(=O)O)C(=O)C1C1C=CC2C1 (centres undefined) | 666 | 23.6% (active) | 3.1% (inactive) | 99.2% | 7.8% (inactive) | 114% | -0.456 (inactive) | -4.5e-05 (inactive) | 0.00503 (inactive) | 17.6% (inactive) | 21.9% (inactive) |
| CCCC(=O)Nc1ccccc1NC(=O)CCC | 353 | -5.6% (inactive) | -10.5% (inactive) | 103% | -23.8% (inactive) | 109% | -0.434 (inactive) | -6e-05 (inactive) | 0.00516 (inactive) | 14.4% (inactive) | 15.4% (inactive) |
| Cc1nn(-c2ccccc2)c2c1C(c1c(C)[nH]c(C#N)c1C)C(C#N)=C(N)O2 (centres undefined) | 565 | -13.4% (inactive) | 9.2% (inactive) | 86% | 15.4% (inactive) | 101% | -0.391 (inactive) | 8.5e-05 (inactive) | 0.00623 (inactive) | 8.98% (inactive) | 13% (inactive) |
| COc1ccc(Br)cc1C(=O)Nc1nnn(C)n1 | 383 | 6.7% (inactive) | 5.6% (inactive) | 102% | 17% (inactive) | 106% | -0.51 (inactive) | 4.6e-05 (inactive) | 0.00661 (inactive) | -19.5% (inactive) | -34.7% (inactive) |
| Cc1ccc(Cn2c(C(=O)NCCCN3CCOCC3)cc3sccc32)cc1 | 765 | -5.9% (inactive) | -85.9% (inactive) | 111% | -218% (inactive) | 118% | -0.486 (inactive) | 1.1e-05 (inactive) | 0.00431 (inactive) | 14.1% (inactive) | 31.6% (inactive) |
| O=C(O)CCc1ccc(-c2cccs2)n1CCC(=O)O | 828 | -2.7% (inactive) | -3.1% (inactive) | 95.6% | -43% (inactive) | 116% | -0.55 (inactive) | -5.2e-05 (inactive) | 0.00465 (inactive) | 14.7% (inactive) | 20.5% (inactive) |
| O=c1cc(-c2ccccc2)[nH]c2nc3ccccc3n12 | 302 | -1.2% (inactive) | 15.1% (inactive) | 99.6% | -4.8% (inactive) | 96.2% | -0.422 (inactive) | 2.4e-05 (inactive) | 0.00541 (inactive) | 40.6% (inactive) | 27% (inactive) |
| C=CCn1c(=O)[nH]c2cc(C(=O)N3CCN(c4ccc(C(C)=O)cc4)CC3)ccc2c1=O | 359 | -1.8% (inactive) | 20.3% (inactive) | 101% | -161% (inactive) | 106% | -0.464 (inactive) | 1.5e-05 (inactive) | 0.00531 (inactive) | -1.65% (inactive) | -9.26% (inactive) |
| CCCN(CCC)c1nc2ccccc2n2c(C)nnc12 | 460 | 6.5% (inactive) | -1.5% (inactive) | 76.7% | -77.3% (inactive) | 102% | -0.461 (inactive) | -3.2e-05 (inactive) | 0.00414 (inactive) | 11.6% (inactive) | 11.3% (inactive) |
